How the values were obtained:
[1] = system: T. cruzi Tulahuen CL2 β-galactosidase strain; experiment: In vitro activity against T. cruzi intracellular amastigotes in MRC-5SV2 cells; assay type: cell-based; conditions: Trypanosoma cruzi, MRC-5 SV2, 168 h, read-out: T. cruzi EC50
Procedure, shortened: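 Nifurtimox-sensitive Tulahuen CL2 β-galactosidase parasites infected MRC-5SV2 fibroblasts in MEM with 200 mM L-glutamine, 16.5 mM NaHCO3 and 5% inactivated FCS, at 37 °C and 5% CO2. Wells held 4×10^3 cells and 4×10^4 parasites. Test compound was given as ten 4-fold dilutions (top 64 μM, <1% DMSO) for 7 days. CPRG was then added for 4 h at 37 °C and absorbance read at 540 nm. IC50 from % reduction versus untreated-infected controls; mean ± SEM, 2–4 experiments. Benznidazole reference.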

[2] = system: T. b. brucei (Squib 427 strain); experiment: In vitro activity against T. b. brucei; assay type: cell-based; conditions: Trypanosoma brucei, read-out: T. b. bruc. EC50
[3] = system: T. b. rhodesiense (STIB-900 strain); experiment: In vitro activity against T. b. rhodesiense; assay type: cell-based; conditions: Trypanosoma brucei, read-out: T. b. rhod. EC50
Procedure, shortened: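 STIB-900 parasites, axenic in HMI-9 with 10% FBS at 37 °C and 5% CO2, seeded at 4×10^3 parasites/well. Test compound was given as ten 4-fold dilutions (top 64 μM, <1% DMSO). Growth period […], then resazurin added and fluorescence measured after 24 h. IC50 from a sigmoid variable-slope fit versus untreated controls; mean ± SEM, 2–4 experiments. Suramin as reference.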

[4] = MRC-5SV2 cytotoxicity; assay type: cell-based, human; conditions: human, MRC-5SV2 cells
Procedure, shortened: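 MRC-5SV2 cells (3×10^4 cells/mL) in MEM with Earl's salts, L-glutamine, NaHCO3 and 5% inactivated FCS, at 37 °C and 5% CO2. Exposure to test compound (ten 4-fold dilutions, top 64 μM, <1% DMSO) lasted 3 days. Resazurin was then added for 4 h at 37 °C, with fluorescence read at ex 550/em 590 nm. CC50 from % reduction relative to untreated (100%) and medium-only (0%) controls.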

[5] = PMM cytotoxicity; assay type: cell-based, mouse; conditions: Swiss, mouse
[6] = system: L. infantum MHOM/MA (BE)/67; assay type: cell-based, Leishmania infantum; conditions: Leishmania infantum, Macrophage, in Mus musculus, 120 h, read-out: L. inf. EC50
Procedure, shortened: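 Intracellular amastigotes of hamster spleen origin infected Swiss mouse peritoneal macrophages (elicited 2 days with 2% potato starch), in RPMI-1640 with 5% inactivated FCS, at 37 °C and 5% CO2, 4.5×10^5 parasites/well. Test compound (ten 4-fold dilutions, top 64 μM, <1% DMSO) was added 2 h post-infection. After 5 days, amastigotes/macrophage were counted after 10% Giemsa. IC50 was derived from % reduction versus controls; mean ± SEM, 2–4 experiments. Miltefosine reference.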

[7] = MRC-5 CC50, MRC-5SV2 cells, 3 days incubation
[8] = PMM CC50, primary peritoneal mouse macrophages

SMILES	EC50 [1] [µM]	EC50 [2] [µM]	EC50 [3] [µM]	CC50 at 3 days [4, 7] [µM]	CC50 at 5 days [5, 8] [µM]	EC50 [6] [µM]	CC50 at 3 days [4] [µM]	CC50 at 5 days [5] [µM]
Cc1ncnc2c1c(F)cn2[C@@H]1O[C@H](CO)[C@@H](O)[C@H]1O [compound 6]	< 0.25	0.41	< 0.25	0.3	32	–	–	–
Cc1ncnc2c1c(Br)cn2[C@@H]1O[C@H](CO)[C@@H](O)[C@H]1O [compound 8]	5.28	> 64	3.84	39.6	32	–	–	–
Cc1cn([C@@H]2O[C@H](CO)[C@@H](O)[C@H]2O)c2ncnc(C)c12 [compound 9]	1.54 ± 0.52	0.82 ± 0.32	0.45 ± 0.08	> 64	> 64	–	–	–
Cc1ncnc2c1c(SC(F)(F)F)cn2[C@@H]1O[C@H](CO)[C@@H](O)[C@H]1O [compound 11]	30.9	> 64	> 64	–	> 64	–	–	–
C=Cc1cn([C@@H]2O[C@H](CO)[C@@H](O)[C@H]2O)c2ncnc(C)c12 [compound 12]	6.95 ± 1.29	2.73 ± 0.28	2.2 ± 0.11	> 64	> 64	–	–	–
C=C(C)c1cn([C@@H]2O[C@H](CO)[C@@H](O)[C@H]2O)c2ncnc(C)c12 [compound 14]	5.04	0.5	< 0.25	1.49	> 64	–	–	–
Cc1ncnc2c1c(C(C)C)cn2[C@@H]1O[C@H](CO)[C@@H](O)[C@H]1O [compound 15]	29.1	0.67	0.51	0.3	> 64	–	–	–
Cc1ncnc2c1c(C1=CCCC1)cn2[C@@H]1O[C@H](CO)[C@@H](O)[C@H]1O [compound 16]	> 64	> 64	> 64	> 64	> 64	–	–	–
Cc1ncnc2c1c(C1CCCC1)cn2[C@@H]1O[C@H](CO)[C@@H](O)[C@H]1O [compound 17]	48.9	> 64	53.6	> 64	> 64	–	–	–
Cc1ncnc2c1c(C1=CCCCC1)cn2[C@@H]1O[C@H](CO)[C@@H](O)[C@H]1O [compound 18]	> 64	> 64	> 64	> 64	> 64	–	–	–
Cc1ncnc2c1c(C1CCCCC1)cn2[C@@H]1O[C@H](CO)[C@@H](O)[C@H]1O [compound 19]	> 64	> 64	> 64	> 64	> 64	–	–	–
Cc1ncnc2c1c(C1=CCOCC1)cn2[C@@H]1O[C@H](CO)[C@@H](O)[C@H]1O [compound 20]	2.87 ± 0.28	12.3 ± 2.45	9.75 ± 0.02	> 64	> 64	–	–	–
Cc1ncnc2c1c(C1CCOCC1)cn2[C@@H]1O[C@H](CO)[C@@H](O)[C@H]1O [compound 21]	3.98 ± 0.94	15.1 ± 1.02	12 ± 1.75	> 64	> 64	–	–	–
Cc1ncnc2c1c(C1=CCN(C)CC1)cn2[C@@H]1O[C@H](CO)[C@@H](O)[C@H]1O [compound 23]	> 64	> 64	> 64	–	–	> 64	> 64	> 64
Cc1ncnc2c1c(-c1ccccc1)cn2[C@@H]1O[C@H](CO)[C@@H](O)[C@H]1O [compound 24]	40.3	> 64	> 64	> 64	> 64	–	–	–
CCCC#Cc1cn([C@@H]2O[C@H](CO)[C@@H](O)[C@H]2O)c2ncnc(C)c12 [compound 25]	20.4 ± 0.39	0.89 ± 0.21	0.37 ± 0.08	> 64	> 64	–	–	–

SMILES	EC50 [1] [µM]	EC50 [2] [µM]	EC50 [3] [µM]	CC50 at 3 days [4, 7] [µM]	CC50 at 5 days [5, 8] [µM]	EC50 [6] [µM]	CC50 at 3 days [4] [µM]	CC50 at 5 days [5] [µM]
CCCCCc1cn([C@@H]2O[C@H](CO)[C@@H](O)[C@H]2O)c2ncnc(C)c12 [compound 26]	> 64	> 64	> 64	> 64	> 64	–	–	–
CCCCC#Cc1cn([C@@H]2O[C@H](CO)[C@@H](O)[C@H]2O)c2ncnc(C)c12 [compound 27]	2.08	0.52	1.19	7.58	8	–	–	–
CCCCCCc1cn([C@@H]2O[C@H](CO)[C@@H](O)[C@H]2O)c2ncnc(C)c12 [compound 28]	42.1	> 64	> 64	> 64	> 64	–	–	–
CC(C)=Cc1cn([C@@H]2O[C@H](CO)[C@@H](O)[C@H]2O)c2ncnc(C)c12 [compound 29]	> 64	> 64	> 64	> 64	> 64	–	–	–
Cc1ncnc2c1c(CC(C)C)cn2[C@@H]1O[C@H](CO)[C@@H](O)[C@H]1O [compound 30]	> 64	> 64	> 64	> 64	> 64	–	–	–
Cc1ncnc2c1c(C#CC(C)C)cn2[C@@H]1O[C@H](CO)[C@@H](O)[C@H]1O [compound 31]	> 64	23.5	16	> 64	> 64	–	–	–
Cc1ncnc2c1c(CCC(C)C)cn2[C@@H]1O[C@H](CO)[C@@H](O)[C@H]1O [compound 32]	> 64	> 64	4	> 64	> 64	–	–	–
Cc1ncnc2c1c(C#CC1CC1)cn2[C@@H]1O[C@H](CO)[C@@H](O)[C@H]1O [compound 33]	4.59 ± 0.89	1.36 ± 0.41	0.34 ± 0.11	27.5 ± 19	> 64	–	–	–
Cc1ncnc2c1c(CCC1CC1)cn2[C@@H]1O[C@H](CO)[C@@H](O)[C@H]1O [compound 34]	> 64	> 64	> 64	> 64	> 64	–	–	–
Cc1ncnc2c1c(/C=C/c1ccccc1)cn2[C@@H]1O[C@H](CO)[C@@H](O)[C@H]1O [compound 35]	1.94 ± 0.09	6.19 ± 0.57	4.54 ± 0.93	26.6 ± 1.42	32	–	–	–
Cc1ncnc2c1c(CCc1ccccc1)cn2[C@@H]1O[C@H](CO)[C@@H](O)[C@H]1O [compound 36]	40.3	> 64	38.7	> 64	> 64	–	–	–
CCc1cn([C@@H]2O[C@H](CO)[C@@H](O)[C@H]2O)c2ncnc(CC)c12 [compound 37]	> 64	2.03	2.02	20.2	> 64	–	–	–
CCc1cn([C@@H]2O[C@H](CO)[C@@H](O)[C@H]2O)c2ncncc12 [compound 38]	5.38	1.54	1.73	> 64	> 64	–	–	–
CCc1cn([C@@H]2O[C@H](CO)[C@@H](O)[C@H]2O)c2nc[nH]c(=O)c12 [compound 40]	> 64	48.5	40.3	> 64	> 64	–	–	–
CCc1cn([C@@H]2O[C@H](CO)[C@@H](O)[C@H]2O)c2ncnc(OC)c12 [compound 41]	> 64	0.47 ± 0.01	1.31 ± 0.44	> 64	> 64	–	–	–

Reference: PMC8358123 (International Journal for Parasitology: Drugs and Drug …, 2021)
